Results reported in ChEMBL document CHEMBL4028903 (J Med Chem, 2017).
pEC50: −log10 of the molar value.

Key:
Rattus norvegicus [1] = assay: In vivo agonist activity at FXR in po dosed Sprague-Dawley rat assessed as induction of FGF15 protein level in plasma administered once daily for 14 days measured 7 hrs post last dose on day 14; format: functional, organism-based
[2] = AUC in rat at 10 mg/kg, po administered via gavage by LC-MS/MS analysis; format: ADME, organism-based; details: in vivo
Outline: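 Rats were dosed IV as a solution in 75% PEG300:25% D5W, or orally as a suspension in 0.5% methylcellulose, 0.5% Tween80 and 99% water.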

Rattus norvegicus [3] = assay: In vivo agonist activity at FXR in po dosed Sprague-Dawley rat assessed as induction of FGF15 mRNA level in ileum administered once daily for 14 days measured 7 hrs post last dose on day 14 by qPCR analysis; format: functional
Rattus norvegicus [4] = assay: In vivo agonist activity at FXR in po dosed Sprague-Dawley rat assessed as reduction in serum triglyceride level administered once daily for 14 days measured 24 hrs post last dose; format: functional, organism-based
[5] = Drug uptake in Sprague-Dawley rat liver at 1 mg/kg, po qd administered via gavage measured 1 hr post last dose on day 14 by LC-MS/MS analysis; format: ADME, organism-based; details: read-out: Drug uptake
Outline: (§1)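 Drug concentration in liver was quantified from tissue homogenates, so these are total levels. Unbound liver concentration was not determined.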

[6] = Drug uptake in Sprague-Dawley rat liver at 0.3 mg/kg, po qd administered via gavage measured 7 hrs post last dose on day 14 by LC-MS/MS analysis; format: ADME, organism-based; details: read-out: Drug uptake; outline: as §1
[7] = Drug uptake in Sprague-Dawley rat plasma at 0.3 mg/kg, po qd administered via gavage measured 7 hrs post last dose on day 14 by LC-MS/MS analysis; format: ADME, organism-based
[8] = Drug uptake in Sprague-Dawley rat plasma at 0.1 mg/kg, po qd administered via gavage measured 1 hr post last dose on day 14 by LC-MS/MS analysis; format: ADME, organism-based
[9] = Drug uptake in Sprague-Dawley rat liver at 0.01 mg/kg, po qd administered via gavage measured 1 hr post last dose on day 14 by LC-MS/MS analysis; format: ADME, organism-based; details: read-out: Drug uptake; outline: as §1
[10] = Drug uptake in Sprague-Dawley rat liver at 0.003 mg/kg, po qd administered via gavage measured 7 hrs post last dose on day 14 by LC-MS/MS analysis; format: ADME, organism-based; details: read-out: Drug uptake; outline: as §1
Rattus norvegicus [11] = assay: Dose normalized AUC (0 to 24 hrs) in Sprague-Dawley rat at 3 mg/kg, po qd administered via gavage measured on day 1 by LC-MS/MS analysis; format: ADME, organism-based; details: in vivo
Rattus norvegicus [12] = assay: Dose normalized AUC (0 to 24 hrs) in Sprague-Dawley rat at 0.01 mg/kg, po qd administered via gavage measured on day 1 by LC-MS/MS analysis; format: ADME, organism-based; details: in vivo
[13] = AUC (0 to 24 hrs) in Sprague-Dawley rat at 0.1 mg/kg, po qd administered via gavage measured on day 1 by LC-MS/MS analysis; format: ADME, organism-based; design: time < 24 hr, dose 0.1 mg/kg, route oral; details: in vivo
[14] = Cmax in Sprague-Dawley rat at 3 mg/kg, po qd administered via gavage measured on day 11 by LC-MS/MS analysis; format: ADME, organism-based; design: dose 3 mg/kg, route oral; details: in vivo
[15] = Cmax in Sprague-Dawley rat at 0.1 mg/kg, po qd administered via gavage measured on day 1 by LC-MS/MS analysis; format: ADME, organism-based; design: dose 0.1 mg/kg, route oral; details: in vivo
[16] = Cmax in Sprague-Dawley rat at 0.01 mg/kg, po qd administered via gavage measured on day 11 by LC-MS/MS analysis; format: ADME, organism-based; design: dose 0.01 mg/kg, route oral; details: in vivo
[17] = Cmax in Sprague-Dawley rat at 0.003 mg/kg, po qd administered via gavage measured on day 11 by LC-MS/MS analysis; format: ADME, organism-based; design: dose 0.003 mg/kg, route oral; details: in vivo
[18] = Protein binding in rat plasma at 0.01 to 0.05 mg/kg, po qd administered via gavage by LC-MS/MS analysis; format: ADME, organism-based; details: read-out: PPB
[19] = biological target: T1, G-protein coupled bile acid receptor 1 (Homo sapiens, UniProt Q8TDU6); assay: Agonist activity at human TGR5
T1 sequence (Q8TDU6 whole entry): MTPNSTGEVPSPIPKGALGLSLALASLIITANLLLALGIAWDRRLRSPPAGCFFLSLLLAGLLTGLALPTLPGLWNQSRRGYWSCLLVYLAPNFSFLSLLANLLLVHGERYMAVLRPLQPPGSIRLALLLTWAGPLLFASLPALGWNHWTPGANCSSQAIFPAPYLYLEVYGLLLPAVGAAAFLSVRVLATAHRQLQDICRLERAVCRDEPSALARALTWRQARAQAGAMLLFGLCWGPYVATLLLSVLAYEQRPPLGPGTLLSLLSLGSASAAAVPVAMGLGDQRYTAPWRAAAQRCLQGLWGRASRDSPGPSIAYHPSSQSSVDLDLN

[20] = biological target: T2, G-protein coupled bile acid receptor 1 (Mus musculus, UniProt Q80SS6); assay: Agonist activity at mouse TGR5
T2 sequence (Q80SS6 whole entry): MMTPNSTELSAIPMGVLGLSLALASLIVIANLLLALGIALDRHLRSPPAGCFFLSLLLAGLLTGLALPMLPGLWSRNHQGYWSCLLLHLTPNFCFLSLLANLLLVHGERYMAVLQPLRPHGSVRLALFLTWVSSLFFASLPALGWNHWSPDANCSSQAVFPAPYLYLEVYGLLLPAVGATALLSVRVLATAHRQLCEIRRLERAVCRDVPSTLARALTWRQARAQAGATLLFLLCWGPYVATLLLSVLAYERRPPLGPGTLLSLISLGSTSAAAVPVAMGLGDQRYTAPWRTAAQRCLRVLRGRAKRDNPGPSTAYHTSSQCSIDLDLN

[21] = Clearance in dog at 0.5 mg/kg, iv by LC-MS/MS analysis; format: ADME, organism-based, Canis lupus familiaris; details: in vivo
Outline: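 Single IV dose given as a solution. Mouse received 5 mg/kg in 75% PEG300:25% D5W. Dog received 0.5 mg/kg in 20% PEG300, 5% solutol and 75% carbonate buffer pH = 8.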

[22] = Cmax in dog at 2 mg/kg, po administered via gavage by LC-MS/MS analysis; format: ADME, organism-based, Canis lupus familiaris; design: dose 2 mg/kg, route oral; details: in vivo
Outline: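 Single oral dose given as a suspension in 0.5% methylcellulose, 0.5% Tween80 and 99% water. Doses were 10 mg/kg in mouse, 1 mg/kg in rat and 2 mg/kg in dog.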

[23] = Oral bioavailability in mouse at 10 mg/kg administered via gavage by LC-MS/MS analysis; format: ADME, organism-based; details: in vivo
Outline: (§2)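 IV dosing used a solution in 75% PEG300:25% D5W for mouse and rat, and a solution in 20% PEG300, 5% solutol, 75% carbonate buffer pH 8 for dog. PO dosing used a suspension in 0.5% methylcellulose, 0.5% Tween80, 99% water for all three species.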

[24] = Oral bioavailability in dog at 2 mg/kg administered via gavage by LC-MS/MS analysis; format: ADME, organism-based, Canis lupus familiaris; details: in vivo; outline: as §2
Rattus norvegicus [25] = assay: In vivo agonist activity at FXR in po dosed Sprague-Dawley rat assessed as induction of SHP mRNA level in ileum administered as single dose measured 7 hrs post dose by qPCR analysis; format: functional, organism-based
[26] = Drug uptake in Sprague-Dawley rat plasma at 1 mg/kg, po qd administered via gavage measured 7 hrs post last dose on day 14 by LC-MS/MS analysis; format: ADME, organism-based
[27] = Drug uptake in Sprague-Dawley rat liver at 3 mg/kg, po qd administered via gavage measured 7 hrs post last dose on day 14 by LC-MS/MS analysis; format: ADME, organism-based; details: read-out: Drug uptake; outline: as §1

Compound: O=C(O)c1cc(F)c2nc(N3C4CCC3CC(OCc3c(-c5ccccc5OC(F)(F)F)noc3C3CC3)C4)sc2c1 (configuration not stated)
- Activity (Rattus norvegicus [1]): Dose-dependent effect
- AUC [2]: 6.04 µM·h
- ED50 (Rattus norvegicus [3]): 0.05 mg/kg
- Activity (Rattus norvegicus [4]): Dose-dependent effect
- concentration at 1 h [5]: 159 nM
- concentration at 7 h [6]: 92.8 nM
- concentration at 7 h [7]: 13.8 nM
- concentration at 1 h [8]: 3.95 nM
- concentration at 1 h [9]: 8.35 nM
- concentration at 7 h [10]: 2.3 nM
- AUC/dose (Rattus norvegicus [11]): 448 nM·h
- AUC/dose (Rattus norvegicus [12]): 443 nM·h
- AUC(0-t) at 24 h [13]: 0.041 µM·h
- Cmax [14]: 127 nM
- Cmax [15]: 4.6 nM
- Cmax [16]: 0.79 nM
- Cmax [17]: 0.26 nM
- fraction unbound [18]: 0.001
- pEC50 [19]: < 5.00
- pEC50 [20]: < 5.00
- clearance [21]: 1.5 mL/min/kg
- Cmax [22]: 332 nM
- bioavailability [23]: 9.2%
- bioavailability [24]: 10%
- Activity (Rattus norvegicus [25]): Dose-dependent effect
- concentration at 7 h [26]: 40.5 nM
- concentration at 7 h [27]: 640 nM
